Compound activity from PubChem BioAssay.
HTR5A ag – HTR5A agonists in luminescence cell assay, primary screen, counter-screen for OPRM1-OPRD1 heterodimer agonist project, full-deck HTS. 5-hydroxytryptamine receptor 5A (Homo sapiens), P47898. cell-based. activation, % at 9.3 µM. 0.61% of 340,000 active. AID 504692, 2011; in the data active means activation mostly above about 9.5%, no sharp cut-off; inactive means mostly below about 7.6%;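 further: 0% = cells with vehicle only and 100% = reference agonist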
DAGLB inh – DAGLB lipase inhibitors, primary screen, biochemical, fluorescence, HTS; 0.059% of 340,000 active; HEK293T DAGLB membrane lysate, EnzChek fluorogenic substrate; Diacylglycerol lipase-beta (Homo sapiens), Q8NCG7; inhibition, % at 5.17 µM; AID 504411, 2011; in the data active means inhibition above about 34%;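 further: 0% = enzyme with vehicle and 100% = wells lacking enzyme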
Arrestin-AP2 inh – inhibitors of beta-arrestin/AP2 binding, primary screen, biochemical, GPCR trafficking, flow cytometry | beta-arrestin 1 C-terminal peptide binding to AP2 beta2-adaptin appendage (human) | 0.31% of 340,000 active | AID 504490, 2011 | FITC-arrestin peptide / GST-AP2 beads; AP2 beta2 appendage carries R879A mutation | inhibition, % at 10 µM;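 active means inhibition above a set limit, near 3 SD of compounds lacking own fluorescence, cut at about 54% in these data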;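 further: plate controls were DMSO wells for no effect and 5 µM unlabelled arrestin peptide for full effect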
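Test system: GST-tagged AP2 beta2-adaptin appendage (R879A) on 4 µm glutathione beads; also added: fluorescein-tagged arrestin peptide at 50 nM final; timing: 12 min plus 1 h, RT; signal: flow cytometry, FL1 (488/535 nm); read-out: percent drop in bead-associated FITC signal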
HTR5A inv ctr – HTR5A inverse agonists in luminescence cell assay, primary screen, counter-screen for OPRM1-OPRD1 heterodimer inverse agonist project, full-deck HTS. 5-hydroxytryptamine receptor 5A (Homo sapiens), P47898. HTR5A cell line, inverse agonism. inhibition, % at 9.3 µM. 0.083% of 340,000 active. AID 504634, 2011; in the data active means inhibition mostly above about 23%, no sharp cut-off; inactive means mostly below about 18%;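 further: 0% = cells with DMSO and 100% = no-cell wells with DMSO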
OPRM1-OPRD1 inv – inverse agonists of MOR-DOR heterodimerization, primary screen, cell-based, luminescence; Mu-type opioid receptor (Homo sapiens) + Delta-type opioid receptor (Homo sapiens), …; cell-based MOR-DOR heterodimer luminescence, inverse agonism; inhibition, % at 9.3 µM; 0.21% of 340,000 active; AID 504357, 2011; in the data active means inhibition above about 22%, passing the limit was not always enough;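 further: 0% = cells with DMSO and 100% = wells without cells with DMSO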
OPRM1-OPRD1 ag – agonists of OPRM1-OPRD1 heterodimerization, primary screen, cell-based, luminescence | Mu-type opioid receptor (Homo sapiens) + Delta-type opioid receptor (Homo sapiens), … | cells | activation, % at 9.3 µM | 0.3% of 340,000 active | AID 504326, 2011; in the data active means activation above about 18%;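 further: 0% = vehicle-treated cells and 100% = reference agonist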
Arr AP2 CP1 – inhibitors of arrestin peptide binding to AP2, confirmation, biochemical, cherry pick 1, flow cytometry beads. shares compounds with Arrestin-AP2 inh. GST-AP2 beads, FITC arrestin peptide binding; GST-fused beta2-adaptin appendage, R879A mutant. inhibition, % at 10 µM. 2% of 1,300 active;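 active means inhibition above a set limit, roughly 3 SD of non-fluorescent compound noise, cut at about 38% in these data; inactive means inhibition at or below that limit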;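 further: loss of bead fluorescence from 50 nM FITC arrestin peptide bound to appendage; 0% = negative control wells and 100% = excess unlabelled arrestin peptide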
Target sequence (P63010 whole entry, looked up, the tested form may be a part, one chain of several): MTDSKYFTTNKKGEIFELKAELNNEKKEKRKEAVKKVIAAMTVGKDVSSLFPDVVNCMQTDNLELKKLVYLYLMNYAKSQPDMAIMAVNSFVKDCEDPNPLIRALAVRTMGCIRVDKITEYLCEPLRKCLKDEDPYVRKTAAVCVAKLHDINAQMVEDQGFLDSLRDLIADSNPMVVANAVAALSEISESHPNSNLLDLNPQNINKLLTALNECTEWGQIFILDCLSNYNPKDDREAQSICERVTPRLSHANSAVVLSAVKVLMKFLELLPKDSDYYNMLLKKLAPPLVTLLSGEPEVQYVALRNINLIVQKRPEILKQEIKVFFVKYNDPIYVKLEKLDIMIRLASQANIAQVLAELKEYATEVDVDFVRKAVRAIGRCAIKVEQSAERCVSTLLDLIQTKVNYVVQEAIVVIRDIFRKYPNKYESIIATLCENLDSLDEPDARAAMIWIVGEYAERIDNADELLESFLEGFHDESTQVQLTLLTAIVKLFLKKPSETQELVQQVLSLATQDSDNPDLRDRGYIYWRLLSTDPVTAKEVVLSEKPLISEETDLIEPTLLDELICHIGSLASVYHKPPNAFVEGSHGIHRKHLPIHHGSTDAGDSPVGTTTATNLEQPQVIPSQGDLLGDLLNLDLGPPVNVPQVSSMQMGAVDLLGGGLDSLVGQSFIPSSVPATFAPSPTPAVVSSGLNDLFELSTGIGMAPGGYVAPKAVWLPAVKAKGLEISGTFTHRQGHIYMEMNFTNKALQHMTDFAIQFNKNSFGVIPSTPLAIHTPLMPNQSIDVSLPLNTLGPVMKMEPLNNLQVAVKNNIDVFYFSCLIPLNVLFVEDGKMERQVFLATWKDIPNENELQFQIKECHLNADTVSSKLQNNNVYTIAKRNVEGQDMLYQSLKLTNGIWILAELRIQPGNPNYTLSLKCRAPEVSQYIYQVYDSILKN
GST GSH counter – GST-fluorescein capture on glutathione beads, confirmation, artefact control for arrestin-AP2 inhibitor project, biochemical, cherry pick 1, flow cytometry | inhibition, % at 10 µM | AID 588338, 2011 | GST-fluorescein binding to GSH beads, fluorescence, counter-screen | shares compounds with Arrestin-AP2 inh | 2% of 1,300 active;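 active means inhibition above 50%, about 3 SD of the inhibition seen with non-fluorescent compounds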;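 further: fluorescein maleimide labelled GST captured on 4 micron glutathione beads; higher means more loss of bead fluorescence from quenching or blocked binding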
An asterisk follows results filed as active; . = not tested or not shown. Compounds with a hit are over-represented: about 1.4% of the library has one in this group of screens.

SMILES	HTR5A ag	DAGLB inh	Arrestin-AP2 inh	HTR5A inv ctr	OPRM1-OPRD1 inv	OPRM1-OPRD1 ag	Arr AP2 CP1	GST GSH counter
Cn1c(N)c(C(=O)COC(=O)CCC2CCCCC2)c(=O)n(C)c1=O	-2	1	55*	6	-10	2	2	6
COc1ccc([C@H]2N[C@]3(CCCN(Cc4ccco4)C3=O)[C@H]3C(=O)N(Cc4ccccc4)C(=O)[C@@H]23)cc1	.	-3	.	.	.	.	.	.
c1cc2c(cc1C1CCCCC1)c1c3n2CCCNC3CCC1 (stereo unspecified)	9	2	2	-41	-86	15	.	.
Cc1cccc(CN2CCN(C(C)C(=O)NC(C)c3ccccc3)CC2)c1 (stereo unspecified)	-3	-2	56*	12	-3	0	-10	-8
O=C(NCCc1cccc(F)c1)C1CCC(=O)N(CCCc2ccccc2)C1 (stereo unspecified)	-1	2	62*	-1	6	-1	-5	-11
Cn1c(CN2CCCCC2)nc2cc(NC(=O)c3ccccc3Cl)ccc21	-1	-3	-8	6	6	-1	.	.
CCOC(=O)C1=C(COC(=O)/C=C/c2ccc(OC)cc2OC)NC(=O)NC1C (stereo unspecified)	5	-3	13	-12	-5	1	.	.
O=C(COC(=O)c1c(F)cccc1F)Nc1cccc(S(=O)(=O)N2CCCCC2)c1	.	1	.	.	.	.	.	.
COc1cccc(C(=O)Nc2cc3c(cc2N2CCCC2)n(C)c(=O)n3C)c1	4	1	12	16	9	-2	1	-11
CCn1c(=O)n(CC)c2cc(N3CCCC3)c(NC(=O)c3ccc(C)c([N+](=O)[O-])c3)cc21	3	1	70*	-1	1	0	0	-7
CN(Cc1cccc(F)c1)C(=O)c1cc(S(=O)(=O)N2CCOCC2)ccc1N1CCCC1	9	1	-2	-25	6	-1	-4	-4
Cc1cc(C)nc(N/N=C/C2=C(N3CCOCC3)C(=C\c3ccc(Cl)cc3)/CC2)n1	-1	-1	12	5	6	-1	.	.
CC(=O)Nc1ccccc1O	2	-1	7	-8	0	0	.	.
O=C(/C=C/c1ccccc1)Nc1ccc(CN2CCOCC2)cc1	4	0	-12	-10	5	-1	.	.
C[C@H](CO)N1C[C@H](C)[C@@H](CN(C)S(=O)(=O)c2ccccc2)Oc2ccc(NC(=O)Nc3ccccc3)cc2C1=O	1	-1	54*	-4	0	0	10	-8
CN(C)C(CNC(=O)CNC(=O)c1ccc2ccccc2c1)c1ccccc1 (stereo unspecified)	-3	-1	59*	8	-6	1	14	0
O=C(c1ccnc(Cl)c1)N1CCCC(N2CCN(c3ccccc3F)CC2)C1 (stereo unspecified)	-2	2	63*	11	6	-1	2	-3
O=C(Nc1ccc(Cl)cc1[N+](=O)[O-])c1ccc2c(c1)OCCO2	-4	-4	63*	-19	-3	1	11	19
CCOC(=O)C1=C(COC(=O)Cc2ccc(Cl)cc2)NC(=O)NC1C (stereo unspecified)	-8	-1	4	19	-21	5	9	1
Cc1cc(=O)[nH]c(-c2cccnc2)n1	0	0	63*	8	3	-1	-3	-6
O=C(Nc1ccccc1)c1ccc(-c2ccc(F)cc2)s1	0	-4	55*	0	-14	3	10	-8
Cc1ccn2c(C(C)O)nnc2c1 (stereo unspecified)	.	-4	.	.	.	.	.	.
CN(C)c1ccc(NC(=O)COC(=O)Cn2nnc3ccccc32)cc1	4	0	61*	-15	4	-1	-5	-9
O=C(Nc1ccc(Cl)cc1)Nc1cnccn1	1	1	10	5	-6	1	16	5
COc1ccc(CC(=O)Nc2ccccc2C(F)(F)F)cc1S(=O)(=O)N1CCOCC1	.	2	.	.	.	.	.	.
SMILES	HTR5A ag	DAGLB inh	Arrestin-AP2 inh	HTR5A inv ctr	OPRM1-OPRD1 inv	OPRM1-OPRD1 ag	Arr AP2 CP1	GST GSH counter
O=C(NNC(=O)c1ccccc1[N+](=O)[O-])c1cccs1	3	-1	-11	-8	15	-3	.	.
CC(OC(=O)c1cccc(S(=O)(=O)N(C)C)c1)C(=O)NCC(=O)Nc1ccc(F)c(F)c1F (stereo unspecified)	-5	-4	12	12	3	-1	.	.
CCN(CC)C(=O)c1nc(-c2cccc3ccccc23)no1	.	-9	.	.	.	.	.	.
CCOc1ccc(Cc2noc3c2C(=O)CC(C)(C)C3)cc1OCC	1	-2	57*	-3	2	0	9	-4
C[C@@H]1CN(S(=O)C(C)(C)C)[C@H](CCO)/C1=C\CCO (stereo partly specified)	-4	-3	1	14	4	-1	.	.
CC(=O)CC(=O)Nc1ccccc1NC(C)=O	2	3	20	-16	5	-1	-4	-5
Fc1cccc(NCCc2c[nH]c3ccccc23)n1	-3	-1	28	12	-26	5	.	.
CCOC(=O)N1CCN(C(=O)CCSCCc2ccncc2)CC1	-3	3	57*	3	5	-1	-5	-6
COc1ccc(Cl)cc1NC(=O)CC(C)=O	6	5	5	-6	2	0	3	-8
CCc1ccc(S(=O)(=O)Nc2ccc(O)c3c(=O)cc(-c4ccccc4Cl)oc23)cc1	3	-2	2	-2	-12	2	.	.
Cc1ccc2nc(N(CCCN(C)C)C(=O)c3ccc(S(=O)(=O)N4CCOCC4)cc3)sc2c1	1	-2	-2	-4	21	-4	.	.
COc1ccc(N2CCN(S(=O)(=O)CCNC(=O)/C=C/c3ccc4c(c3)OCO4)CC2)cc1	4	3	63*	-3	-19	3	0	-1
C[C@H](CO)N1C[C@H](C)[C@@H](CN(C)C(=O)c2cc(-c3ccccc3)on2)OCc2cn(nn2)CCCC1=O	.	-5	.	.	.	.	.	.
Cc1cccc(C)c1NC(=O)CN(C)C(=O)c1cccc(NS(=O)(=O)c2ccccc2)c1	5	0	59*	7	-1	0	-11	-1
CN(C)c1ccc(N=c2sc3ccccc3n2C)cc1	4	-15	63*	-11	-27	5	6	1
